The values that follow come from ChEMBL document CHEMBL4680121, “Development of (4-methoxyphenyl)-1H-tetrazol-5-amine regioisomers as a new class of selective antitubercular agents” (Eur J Med Chem, 2020).

What all share (type): functional
Test [1] has as its system Mycobacterium tuberculosis. The experiment in a line: Antitubercular activity against INH-resistant Mycobacterium tuberculosis Spec.800 harboring InhA promoter mutation assessed as inhibition of microbial growth incubated for 1 week by MABA method. Particulars: time 1 weeks. Put shortly: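 Microplate Alamar Blue assay in Middlebrook 7H9 broth with 10% OADC. Inoculum from fresh LJ culture was adjusted to McFarland 1 and diluted 1:20. DMSO stocks were two-fold serially diluted to final 0.125–512 µg/ml, with growth and sterile controls. Plates ran 1 week at 37 °C, then Alamar blue was added for 24 h. MIC is the lowest concentration preventing the blue-to-pink change.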

The test system of test [2] is Mycobacterium tuberculosis. The experiment in a line: Antitubercular activity against PAS/INH/EMB/RMP-resistant Mycobacterium tuberculosis Spec.210 assessed as fractional inhibitory concentration index in presence of 1/2 x MIC rifampicin incubated for 14 days by MABA method. Particulars: time 14 day. In short, it runs like this: (§1)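 Interaction analysis in Middlebrook 7H9 with 10% OADC. Combination MICs came from mixing the derivative (1 to 1/32 MIC) with the reference drug at 1/2 MIC, and the reverse, after 14 days at 37 °C with McFarland 1 inoculum. FICI was calculated from the combination MIC values and the MICs alone.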

Test [3] has as its system Mycobacterium tuberculosis. The experiment in a line: Antitubercular activity against PAS/INH/EMB/RMP-resistant Mycobacterium tuberculosis Spec.210 assessed as fractional inhibitory concentration index in presence of 1/2 x MIC ethambutol incubated for 14 days by MABA method. To be noted: time 14 day. Put shortly: as §1
In test [4] the test system is Mycobacterium tuberculosis. The experiment in a line: Antitubercular activity against INH-resistant Mycobacterium tuberculosis Spec.800 harboring InhA promoter mutation assessed as fractional inhibitory concentration index in presence of 1/2 x MIC isoniazid incubated for 14 days by MABA method. Particulars: time 14 day. In short, it runs like this:
as §1

The test system of test [5] is Mycobacterium tuberculosis. Put plainly: Antitubercular activity against INH-resistant Mycobacterium tuberculosis Spec.800 harboring InhA promoter mutation assessed as fractional inhibitory concentration index in presence of 1/2 x MIC ethambutol incubated for 14 days by MABA method. Particulars: time 14 day. In short, it runs like this:
as §1

For test [6], the system named is Mycobacterium tuberculosis. Put plainly: Antitubercular activity against PAS/INH/EMB/RMP-resistant Mycobacterium tuberculosis Spec.210 assessed as reduction in bacterial growth incubated for 14 days in presence of 1/2 x MIC rifampicin by MABA method. Particulars: Mycobacterium tuberculosis, 210, 336 h; time 14 day. Put shortly:
(§2)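 Checkerboard-style combination in Middlebrook 7H9 broth with 10% OADC. The test derivative was varied from 1 to 1/32 of its MIC, and the reference drug was fixed at 1/2 its own MIC. Single-agent MICs were determined first by MABA. Samples of 4 ml received inoculum at 1 McFarland and were incubated 14 days at 37 °C. The endpoint was the lowest derivative concentration that inhibited growth.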

Test [7] concerns Mycobacterium tuberculosis. The experiment in a line: Antitubercular activity against PAS/INH/EMB/RMP-resistant Mycobacterium tuberculosis Spec.210 assessed as reduction in bacterial growth incubated for 14 days in presence of 1/2 x MIC isoniazid by MABA method. Particulars: Mycobacterium tuberculosis, 210, 336 h; time 14 day. In short, it runs like this: as §2
Test [8] has as its system Mycobacterium tuberculosis. The experiment in a line: Antitubercular activity against PAS/INH/EMB/RMP-resistant Mycobacterium tuberculosis Spec.210 assessed as reduction in bacterial growth incubated for 14 days in presence of 1/2 x MIC streptomycin by MABA method. To be noted: Mycobacterium tuberculosis, 210, 336 h; time 14 day. Put shortly:
as §2

The subject of test [9] is Mycobacterium tuberculosis. Put plainly: Antitubercular activity against PAS/INH/EMB/RMP-resistant Mycobacterium tuberculosis Spec.210 assessed as reduction in bacterial growth incubated for 14 days in presence of 1/2 x MIC ethambutol by MABA method. To be noted: Mycobacterium tuberculosis, 210, 336 h; time 14 day. Put shortly:
as §2

Test [10] has as its system Mycobacterium tuberculosis. Put plainly: Antitubercular activity against PAS/INH/EMB/RMP-resistant Mycobacterium tuberculosis Spec.210 assessed as rifampicin MIC incubated for 14 days in presence of rifampicin by MABA method. To be noted: Mycobacterium tuberculosis, 210, 336 h; time 14 day. Put shortly:
(§3)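 Combination assay in Middlebrook 7H9 broth with 10% OADC. The reference drug (INH, RMP, SM or EMB) was varied from 1 to 1/32 of its MIC, and the test derivative was fixed at 1/2 its own MIC. Single-agent MICs were determined first by MABA. Inoculum was 1 McFarland, with 14 days of incubation at 37 °C. The endpoint was the lowest reference-drug concentration that inhibited growth.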

Test [11] relates to Mycobacterium tuberculosis. Put plainly: Antitubercular activity against PAS/INH/EMB/RMP-resistant Mycobacterium tuberculosis Spec.210 assessed as isoniazid MIC incubated for 14 days in presence of isoniazid by MABA method. Particulars: Mycobacterium tuberculosis, 210, 336 h; time 14 day. Put shortly: (§4)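 In Middlebrook 7H9 with 10% OADC, the reference drug (INH, RMP, SM or EMB) at 1 to 1/32 of its MIC alone was mixed with the test derivative fixed at 1/2 its MIC. 4 ml samples were inoculated with McFarland 1 suspension and incubated 14 days at 37 °C. MIC is the lowest drug concentration in combination that inhibited growth.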

For test [12], the system named is Mycobacterium tuberculosis. The experiment in a line: Antitubercular activity against PAS/INH/EMB/RMP-resistant Mycobacterium tuberculosis Spec.210 assessed as streptomycin MIC incubated for 14 days in presence of streptomycin by MABA method. Particulars: Mycobacterium tuberculosis, 210, 336 h; time 14 day. Put shortly:
as §3

Test [13] deals with Mycobacterium tuberculosis. Put plainly: Antitubercular activity against PAS/INH/EMB/RMP-resistant Mycobacterium tuberculosis Spec.210 assessed as ethambutol MIC incubated for 14 days in presence of ethambutol by MABA method. To be noted: Mycobacterium tuberculosis, 210, 336 h; time 14 day. In short, it runs like this:
as §4

The subject of test [14] is Mycobacterium tuberculosis. Put plainly: Antitubercular activity against INH-resistant Mycobacterium tuberculosis Spec.800 assessed as reduction in bacterial growth incubated for 14 days in presence of 1/2 x MIC streptomycin by MABA method. To be noted: Mycobacterium tuberculosis, 800, 336 h; time 14 day. Put shortly:
(§5)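 Checkerboard-type combination in Middlebrook 7H9 with 10% OADC. The test derivative at 1 to 1/32 of its MIC alone was mixed with the reference drug fixed at 1/2 its MIC. 4 ml samples were inoculated with McFarland 1 suspension and incubated 14 days at 37 °C. MIC is the lowest derivative concentration in combination that inhibited growth in liquid medium.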

Test [15] has as its system Mycobacterium tuberculosis. Put plainly: Antitubercular activity against INH-resistant Mycobacterium tuberculosis Spec.800 assessed as reduction in bacterial growth incubated for 14 days in presence of 1/2 x MIC ethambutol by MABA method. Particulars: Mycobacterium tuberculosis, 800, 336 h; time 14 day. Put shortly:
as §5

Test [16] relates to Mycobacterium tuberculosis. The experiment in a line: Antitubercular activity against INH-resistant Mycobacterium tuberculosis Spec.800 assessed as isoniazid MIC incubated for 14 days in presence of isoniazid by MABA method. Particulars: Mycobacterium tuberculosis, 800, 336 h; time 14 day. Put shortly:
as §4

Test [17] relates to Mycobacterium tuberculosis. The experiment in a line: Antitubercular activity against INH-resistant Mycobacterium tuberculosis Spec.800 assessed as streptomycin MIC incubated for 14 days in presence of streptomycin by MABA method. To be noted: Mycobacterium tuberculosis, 800, 336 h; time 14 day. In short, it runs like this: as §4
Test [18] deals with Mycobacterium tuberculosis. Put plainly: Potency index, Ratio of rifampicin MIC to test compound MIC for antitubercular activity against PAS/INH/EMB/RMP-resistant Mycobacterium tuberculosis Spec.210 assessed as inhibition of microbial growth incubated for 1 week by MABA method. Particulars: time 1 weeks.
Test [19] relates to Mycobacterium tuberculosis. Put plainly: Potency index, Ratio of ethambutol MIC to test compound MIC for antitubercular activity against PAS/INH/EMB/RMP-resistant Mycobacterium tuberculosis Spec.210 assessed as inhibition of microbial growth incubated for 1 week by MABA method. Particulars: time 1 weeks.
The subject of test [20] is Mycobacterium tuberculosis. Put plainly: Potency index, Ratio of isoniazid MIC to test compound MIC for antitubercular activity against PAS/INH/EMB/RMP-resistant Mycobacterium tuberculosis Spec.210 assessed as inhibition of microbial growth incubated for 1 week by MABA method. To be noted: time 1 weeks.
The test system of test [21] is Mycobacterium tuberculosis. Put plainly: Potency index, Ratio of streptomycin MIC to test compound MIC for antitubercular activity against PAS/INH/EMB/RMP-resistant Mycobacterium tuberculosis Spec.210 assessed as inhibition of microbial growth incubated for 1 week by MABA method. Particulars: time 1 weeks.
Test [22] has as its system Mycobacterium tuberculosis. Put plainly: Potentiation of streptomycin-induced antimycobacterial activity against INH-resistant Mycobacterium tuberculosis Spec.800 harboring InhA promoter mutation assessed as fold decrease in streptomycin MIC at 1/2X MIC incubated for 14 days in presence of streptomycin by MABA method. Particulars: time 14 day. Put shortly:
as §3

Molecules are shown by their SMILES.

In the case of `COc1ccc(-n2nnnc2Nc2cccc(Br)c2)cc1`, the MIC worked out at 128 µg/mL in [1]; 0.5 µg/mL in test [6]; 0.25 µg/mL in test [7]; 0.5 µg/mL in test [8]; 2 µg/mL in test [9]; 8 µg/mL in [10]. Also, the MIC in test [11] came out at 16 µg/mL; in test [12], 16 µg/mL; in test [13], 16 µg/mL; in test [14], 8 µg/mL; in [15], 32 µg/mL; in test [16], 1 µg/mL. Further, the MIC in [17] is 0.5 µg/mL. In addition, the “fractional inhibitory concentration index (FICI)” value was found to be 0.5 in [2], 1.5 in [3], 0.625 in [4] and 0.75 in test [5]. In addition, the Ratio in test [18] was found to be 16; in [19], 16; in test [20], 8; in test [21], 8. The “fold change (FC)” value in [22] was “<=4”.
Take `COc1ccc(-n2nnnc2Nc2ccc(Br)cc2)cc1`: the MIC in test [1] is 128 µg/mL; in test [6] it was 1 µg/mL; in test [7], 0.25 µg/mL; in [8], 1 µg/mL; in test [9], 2 µg/mL; in test [10], 8 µg/mL. Also, the MIC was 8 µg/mL in test [11]; 8 µg/mL in test [12]; 16 µg/mL in [13]; 16 µg/mL in [14]; 32 µg/mL in test [15]; 0.5 µg/mL in test [16]. Besides, the MIC in [17] was determined as 0.25 µg/mL. The “fractional inhibitory concentration index (FICI)” value came to 0.75 in [2], 1.5 in test [3], 0.5 in test [4] and 0.75 in [5]. For the same compound, the Ratio was found to be 16 in test [18], 16 in test [19], 8 in test [20] and 8 in [21]. In [22], the “fold change (FC)” value was determined as 4.
